The list is not random: actives were taken first. Their share in the collection is about 3.7%.
KCNK3 block: human KCNK3 channel inhibition, primary screen; O14649; CHO-KCNK3 thallium flux, FluxOR fluorescence; hits give low values; B-score at 10 µM; 340,000 tested, 0.84% active;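 active = B-score under library mean minus 4 SD, starting fluorescence ratio at most library mean plus 5 SD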;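 also: more negative B-score means stronger inhibition of thallium flux through KCNK3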
Target sequence (O14649 whole entry, looked up): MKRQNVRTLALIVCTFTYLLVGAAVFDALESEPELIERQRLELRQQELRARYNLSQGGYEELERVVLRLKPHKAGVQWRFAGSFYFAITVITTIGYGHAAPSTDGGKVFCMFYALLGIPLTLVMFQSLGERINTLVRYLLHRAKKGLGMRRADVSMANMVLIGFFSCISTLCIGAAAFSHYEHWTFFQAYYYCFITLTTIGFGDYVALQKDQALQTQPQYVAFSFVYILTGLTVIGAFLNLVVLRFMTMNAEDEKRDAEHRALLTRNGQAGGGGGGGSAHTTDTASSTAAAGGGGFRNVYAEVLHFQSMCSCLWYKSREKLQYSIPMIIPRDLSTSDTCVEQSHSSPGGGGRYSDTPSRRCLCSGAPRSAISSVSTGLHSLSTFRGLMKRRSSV
KCNQ1 pot: potentiators or activators of human KCNQ1 potassium channel. P51787. AID 2648. CHO-K1 KCNQ1, thallium flux FluxOR fluorescence; hits give high values. 310,000 tested, 0.35% active. B-score at 10 µM;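 active = fluorescence ratio B-score, a plate-corrected score, at least three library SD, with initial intensity B-score within 5 SD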
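Medium – assay buffer, equal DMSO in all wells · Material – CHO-K1 cell line with stable KCNQ1 potassium channel expression · Signal – kinetic FluxOR thallium fluorescence, 10-s 1-Hz baseline, 110-s post-stimulus read · Compound – single concentration per compound, DMSO matched to controls · Schedule – 37 °C overnight plating, 90-min dark dye load, 20-min compound pretreatment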
hERG rescue: shields human hERG channel from block by proarrhythmic agents | Q12809 | CHO-hERG, FluxOR thallium flux, dofetilide IC70 present | activation (rescue from dofetilide block), less the hit threshold, % at 10 µM | 310,000 tested, 0.51% active | AID 1511;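 active = activation above the mean of controls blocked by dofetilide plus 5 SD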;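 also: thallium influx through hERG after potassium depolarization seen as dye fluorescence rise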
KCNK9 inh: blocks the human KCNK9 two-pore domain potassium channel. AID 488922. 310,000 tested, 1.2% active. HEK293 KCNK9, FluxOR thallium flux fluorescence; hits give low values. B-score at 10 µM;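 active = ratio B-score over 3 SD below the library mean, with starting fluorescence within 5 SD of its mean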;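 also: negative B-score means less thallium flux so channel inhibition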
KCNQ1 block: blocks the human KCNQ1 potassium channel. P51787. CHO-K1 KCNQ1, FluxOR thallium flux fluorescence; hits give high values. B-score at 10 µM. 310,000 tested, 1.3% active;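 active = compounds whose thallium flux B-score, printed positive for inhibition, exceeds three library SD while starting fluorescence stays within three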;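 also: channel opened by potassium depolarization with thallium stimulus after 20 min compound exposure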
Kir21 block: inhibitors of mouse Kir2.1 inward-rectifier potassium channel. HEK293-Kir2.1, FluxOR thallium flux fluorescence; hits give low values. AID 1672. 310,000 tested, 0.85% active. P35561. B-score at 10 µM;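 active = fluorescence ratio B-score at or below minus 3 SD of library scores, with starting-brightness B-score within 2 SD, cut at about -4.2 in these data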;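 also: channel flux triggered by added potassium and thallium sulfate stimulus; B-score of peak minus minimum fluorescence over baseline after thallium stimulus; more negative B-score means stronger Kir2.1 block with less thallium influx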
Numbers stand for hits; – = inactive; · = no result given.

SMILES | KCNK3 block | KCNQ1 pot | hERG rescue | KCNK9 inh | KCNQ1 block | Kir21 block
Nc1c(N(Cc2ccco2)C(=O)c2ccccc2F)c(=O)[nH]c(=O)n1Cc1ccccc1 | – | · | · | · | · | ·
O=S1(=O)C=C(Oc2ccc(F)cc2)c2ccccc21 | – | – | – | – | – | –
CCOC(=O)c1c(C)cccc1OCC(N)=O | – | – | 6.2 | – | – | –
CC(CNC(=O)CC(C)(C)C)NC(=O)CC(C)(C)C (centres undefined) | – | – | – | – | – | –
O=C(NCC1CCCO1)C(=O)NCC1CCCN1S(=O)(=O)c1ccccc1 (centres undefined) | – | – | – | – | – | –
O=C(c1nc2n(n1)C(c1ccc(Cl)cc1)C=C(c1ccccc1)N2)N1CCOCC1 (centres undefined) | – | – | – | -6.8 | – | –
O=C(CSc1n[nH]c(-c2ccccc2)n1)Nc1ccccc1O | – | – | – | – | – | –
Cn1cccc1/C=N/n1c(-c2ccccc2)n[nH]c1=S | – | – | – | – | – | –
Cc1cc(O)ccc1Nc1nc(-c2sc(N)nc2C)cs1 | – | – | – | – | – | –
COc1ccc(OC)c(N(CC(=O)NCCSCc2ccc(C)cc2)S(C)(=O)=O)c1 | – | – | – | – | – | –
CC(=O)c1ccc(NC(=O)CN2CCC(NC(=O)C3CCCCC3)CC2)cc1 | – | – | 6.1 | – | – | –
CC(C)(C)C1CCC(=O)N(CCC#N)CC1 (centres undefined) | – | – | – | – | – | –
O=C(Nc1ccccc1C(=O)N/N=C/c1ccco1)c1ccc(F)cc1 | – | – | – | – | – | –
CN(C)CCN(C(=O)c1ccc2c(c1)OCCO2)c1nc2ccc(Cl)cc2s1 | – | – | – | – | – | –
CCC(C)(C)NC(=O)C(c1ccc(OC)cc1)N(C(=O)CCC(=O)Nc1cc(C)on1)c1cccc(F)c1 (centres undefined) | – | – | – | – | – | –
O=C1CSC(=S)N1/N=C/c1cc(Br)ccc1O | · | – | 7.1 | – | – | –
CC(=O)[C@@]1(O)CC[C@H]2[C@@H]3CCC4=CC(=O)CC[C@]4(C)[C@H]3CC[C@@]21C | – | – | – | – | – | –
Cc1ccc(C)c(S(=O)(=O)Nc2ccc(C(=O)N3CCCCC3)cc2)c1 | – | – | – | – | – | –
COc1ccc(OC)c(C2=NOC(C(=O)NCc3cccnc3)C2)c1 (centres undefined) | – | – | – | – | – | –
Cc1ccc([N+](=O)[O-])cc1NC(=O)c1ccc(C(C)(C)C)cc1 | – | – | – | – | 9 | –
COC(=O)Oc1ccc(/C=C/C(=O)OC(C)C)cc1OC(=O)OC | – | – | 6.6 | – | – | –
CC(CN(C)Cc1ccccc1)OC(=O)c1ccccc1F (centres undefined) | – | – | – | – | – | –
Cn1c(O)c(N=NC(=O)C2COc3ccccc3O2)c2ccccc21 (centres undefined) | – | – | – | – | – | –
COc1ccc(CNC(=O)c2cc(=O)c3ccccc3o2)cc1 | – | – | – | – | – | –
O=C1C(SCCO)=C(SCCO)C(=O)c2ccccc21 | -15 | · | · | · | · | ·
SMILES | KCNK3 block | KCNQ1 pot | hERG rescue | KCNK9 inh | KCNQ1 block | Kir21 block
Cc1ccc(F)c(Oc2cc(NN3CCCCC3)c([N+](=O)[O-])cc2[N+](=O)[O-])c1 | – | – | – | -7.3 | – | –
COCC1CCCN(C(=O)c2cc(COc3ccc4ncccc4c3)on2)C1 (centres undefined) | – | – | – | – | 6 | –
COc1cccc(OC)c1/C(O)=C(\C#N)c1nc2ccccc2[nH]1 | – | – | – | -7.72 | – | –
O=C(Cn1c(=O)oc2ccccc21)Nc1ccc(Cl)cc1 | – | – | – | – | – | –
COc1cccc(-c2nn(-c3ccccc3)cc2CN(C)C(C)c2ccon2)c1 (centres undefined) | – | – | – | – | 6 | –
Oc1cccc(C=NN=C2c3ccccc3-c3ccccc32)c1 | -9.04 | · | · | · | · | ·
CCCn1c(N)c(C(=O)CSc2ncnc3sccc23)c(=O)n(C)c1=O | – | · | · | · | · | ·
Cc1cnc(NC(=O)c2cc3c(C)nn(-c4ccccc4)c3s2)s1 | – | – | – | – | – | –
Cc1sc(NC(=O)c2cc(-c3ccc(Cl)cc3)nc3ccccc23)c(C(N)=O)c1C | – | – | – | – | – | –
CCc1cccc(CC)c1NC(=O)COC(=O)C1(c2ccc(Cl)cc2)CCCC1 | – | – | – | -7.1 | – | –
O=S(=O)(c1ccc(Cl)cc1)N1CCC(O)(CN2CCN(Cc3ccccc3)CC2)CC1 | – | – | – | – | – | -5.4
C=CCn1c(=S)[nH]c2ccccc2c1=O | – | · | · | · | · | ·
COc1ccc(-c2csc3ncnc(N4CCN(S(=O)(=O)c5ccc(C)cc5)CC4)c23)cc1 | – | – | – | – | – | –
CCCCn1nnc(NC(=S)NC(=O)c2ccc(-c3cccc(Cl)c3Cl)o2)n1 | – | – | 7.4 | – | – | –
COC(=O)C1=C(C)N(Cc2ccccc2)C(=NCCCCO)N[C@H]1c1ccccc1 | · | – | – | – | – | -4.56
O=C(O)c1ccc(N2CC3CC(C2)c2cccc(=O)n2C3)c(NC(=S)Nc2ccc(Br)cc2)c1 (centres undefined) | – | – | – | – | 6 | –
O=C1NC2(CCCCCC2)C(=O)N1Cc1ccccc1Cl | – | – | – | – | – | –
CS(=O)(=O)N(Cc1ccc(Cl)cc1)c1ccc(C(=O)N/N=C/c2cc3ccccc3nc2Cl)cc1 | – | – | – | -7.3 | – | –
O=C1N=C(N2CCC(Cc3ccccc3)CC2)S/C1=C/c1cn[nH]c1-c1ccccc1 | – | – | – | – | 9 | –
Cc1ccc2c(c1)N(CC(=O)Nc1ccccc1F)C(=O)CO2 | – | – | – | – | – | –
COc1ccc(Br)cc1CN(C)CC(=O)Nc1cc(Cl)ccc1Cl | – | – | – | – | – | -5.7
COc1cccc(C(=O)NC(C)c2cccc3ccccc23)c1OC (centres undefined) | – | – | – | – | – | –
CC1=CS(=O)(=O)CC1Sc1ncn[nH]1 (centres undefined) | – | – | 4.7 | – | – | –
CCCC1=Nc2cc(C(=O)N3CCN(c4ccccn4)CC3)ccc2Sc2ccc(C)cc21 | – | – | – | – | 7 | –
OCC[C@H]1NCc2cc(CO)cc(-c3ccccc3)c21 | – | · | · | · | · | ·
COc1ccc([N+](=O)[O-])cc1Nc1c2ccccc2nc2ccccc12 | – | – | – | – | 8 | –
CCOc1ccc(S(=O)(=O)N2CCCC(C(=O)NCCN3CCOCC3)C2)cc1Cl (centres undefined) | – | 9 | – | – | – | –
CCOC(=O)c1cc(C#N)c(Oc2cccc(C(F)(F)F)c2)nc1-c1ccccc1 | – | – | – | – | 6 | –
COc1ccc(N2CCN(c3ncnc4scc(-c5ccc(C)cc5)c34)CC2)cc1 | – | – | – | -7.9 | – | –
O=C(N/N=C/c1cccc(Br)c1)c1ccc(Cn2cc(Br)cn2)o1 | – | – | – | -7.5 | – | –
